These results are taken from ChEMBL document CHEMBL4219164, “Design, synthesis and biological evaluation of novel 3-substituted pyrazolopyrimidine derivatives as potent Bruton's tyrosine kinase (BTK) inhibitors” (Bioorg Med Chem, 2018).

Assay [1] concerns the target Tyrosine-protein kinase BTK (Homo sapiens, UniProt Q06187). The assay can be described thus: Inhibition of full length human N-terminal GST-tagged BTK (2 to 659 residues) expressed in baculovirus expression system using biotinylated substrate after 50 mins by HTRF assay. Background: TR-FRET usually uses a lanthanide donor and a delayed reading to cut background.
The test system of a further assay is Ramos. The assay is described as follows: Antiproliferative activity against human Ramos cells after 48 hrs by CCK8-based assay. It is filed as functional, cell-based.
In another assay the test system is Raji. The assay is described as follows: Antiproliferative activity against human Raji cells after 48 hrs by CCK8-based assay. It is filed as functional, cell-based. Summed up:
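CCK-8 viability readout. Cells were seeded at 2000–3000 per well and held 24 h at 37 °C in 5% CO2, then exposed to compound at five concentrations within 1.25–40 μM, each in triplicate. CCK-8 was added for a further 1–4 h and absorbance read at 450 nm, with cell number set to give 0.5–1.2. IC50 was taken as the mean of at least three experiments.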
(Formazan colour is commonly taken as a measure of viable cells.)

Tyrosine-protein kinase BTK, sequence (Q06187 whole entry, the tested form may be a part): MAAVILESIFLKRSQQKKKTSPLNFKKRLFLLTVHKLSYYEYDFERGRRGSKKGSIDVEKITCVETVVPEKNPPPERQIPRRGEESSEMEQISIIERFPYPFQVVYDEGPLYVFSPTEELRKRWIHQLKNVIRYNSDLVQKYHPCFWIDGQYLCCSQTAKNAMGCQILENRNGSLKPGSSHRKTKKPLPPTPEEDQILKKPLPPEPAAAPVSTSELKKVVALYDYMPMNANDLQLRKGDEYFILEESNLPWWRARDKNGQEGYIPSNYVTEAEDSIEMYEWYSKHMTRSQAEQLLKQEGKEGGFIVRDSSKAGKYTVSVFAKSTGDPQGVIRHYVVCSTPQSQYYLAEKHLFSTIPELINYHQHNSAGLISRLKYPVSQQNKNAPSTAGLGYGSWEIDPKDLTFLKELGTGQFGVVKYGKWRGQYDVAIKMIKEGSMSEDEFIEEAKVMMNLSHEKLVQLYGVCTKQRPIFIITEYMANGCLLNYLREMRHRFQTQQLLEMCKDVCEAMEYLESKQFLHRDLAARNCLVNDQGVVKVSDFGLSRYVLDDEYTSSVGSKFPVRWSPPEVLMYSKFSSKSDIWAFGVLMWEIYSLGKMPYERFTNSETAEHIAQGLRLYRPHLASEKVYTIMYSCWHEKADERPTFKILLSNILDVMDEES

`C=CC(=O)N1CCC[C@@H](n2nc(C#CCOc3ccc(OC)cc3)c3c(N)ncnc32)C1` returned an IC50 in assay [1] of 89.6 nM.

In assay [1], `C=CC(=O)N1CCC[C@@H](n2nc(CCCOc3ccccc3)c3c(N)ncnc32)C1` showed an IC50 of 22.2 nM.

With `C=CC(=O)N1CCC[C@@H](n2nc(C#CCOc3cccc(Cl)c3)c3c(N)ncnc32)C1`, the 50% inhibitory concentration (IC50) in assay [1] is 18.1 nM; in the assay on Ramos, above 40000 nM; in the assay on Raji, 2280 nM.

The molecule `C=CC(=O)N1CCC[C@@H](n2nc(/C=C/COc3ccccc3)c3c(N)ncnc32)C1` returned an IC50 in assay [1] of 11.3 nM.

`C=CC(=O)N1CCC[C@@H](n2nc(C#CCOc3ccccc3C)c3c(N)ncnc32)C1`: the IC50 in assay [1] worked out at 49.2 nM.

With `C=CC(=O)N1CCC[C@@H](n2nc(C#CCSc3ccccc3)c3c(N)ncnc32)C1`, the concentration for half-maximal inhibition (IC50) in assay [1] was found to be 11 nM; in the assay on Ramos, 37200 nM; in the assay on Raji, 2720 nM.

With `C=CC(=O)N1CCC[C@@H](n2nc(C#CCOc3ccccc3)c3c(N)ncnc32)C1`, the IC50 in assay [1] is 7.95 nM; with Ramos it was 8910 nM; in the assay with Raji, 1800 nM.

In assay [1], `C=CC(=O)N1CCC[C@@H](n2nc(C#CCc3ccccc3)c3c(N)ncnc32)C1` had an IC50 of 102 nM.

Consider `C=CC(=O)N1CCC[C@@H](n2nc(C#CCOc3cccc(C(F)(F)F)c3)c3c(N)ncnc32)C1`, for which the concentration for half-maximal inhibition (IC50) in assay [1] came to 209 nM.

`C=CC(=O)N1CCC[C@@H](n2nc(C#CCOc3ccc(C)cc3)c3c(N)ncnc32)C1` yielded an IC50 in assay [1] of 26.9 nM.

For `C=CC(=O)N1CCC[C@@H](n2nc(C#CCNc3ccccc3)c3c(N)ncnc32)C1`, the values for the IC50 (in assay [1]; in the assay with Ramos; in the assay on Raji) were 18.1 nM, 18200 nM and above 40000 nM, respectively.

`C=CC(=O)N1CCC[C@@H](n2nc(C#CCOc3cccc(OC)c3)c3c(N)ncnc32)C1`: the IC50 is 9.84 nM in assay [1], above 40000 nM in the assay on Ramos and 1690 nM in the assay on Raji.

The molecule `C=CC(=O)N1CCC[C@@H](n2nc(C#CCOc3cccc(C)c3)c3c(N)ncnc32)C1` showed a 50% inhibitory concentration (IC50) in assay [1] of 20.8 nM.

On to `C=CC(=O)N1CCC[C@@H](n2nc(C#CCOc3cccc(C(C)C)c3)c3c(N)ncnc32)C1`, for which the half-maximal inhibitory concentration (IC50) in assay [1] was 45.4 nM.

As for `C=CC(=O)N1CCC[C@@H](n2nc(C#CCCc3ccccc3)c3c(N)ncnc32)C1`, the half-inhibitory concentration (IC50) in assay [1] is 15.9 nM; in the assay on Ramos it was above 40000 nM; in the assay on Raji it was 1620 nM.

In assay [1], `C=CC(=O)N1CCC[C@@H](n2nc(C#CCCOc3ccccc3)c3c(N)ncnc32)C1` yielded an IC50 of 39.8 nM.

For `C=CC(=O)N1CCC[C@@H](n2nc(C#CCOc3ccccc3OC)c3c(N)ncnc32)C1`, in assay [1], the IC50 came to 38.2 nM.

For `C=CC(=O)N1CCC[C@@H](n2nc(/C=C\COc3ccccc3)c3c(N)ncnc32)C1`, the IC50 in assay [1] is 23.2 nM; in the assay with Ramos, 14600 nM; in the assay on Raji it was above 40000 nM.

On to `C=CC(=O)N1CCC[C@@H](n2nc(-c3ccc(Oc4ccccc4)cc3)c3c(N)ncnc32)C1` [IBRUTINIB], for which the IC50 in the assay on Raji is 1490 nM.

As a reminder, the IC50 is the concentration that inhibits the measured activity by half.
